Experimental data: ChEMBL document CHEMBL1137011, “Antagonists of the calcium receptor I. Amino alcohol-based parathyroid hormone secretagogues” (J Med Chem, 2009)
The source made the active and inactive calls. No cut-off for these calls is given here.

Key:
[1] = target: Beta-1 adrenergic receptor (Homo sapiens, UniProt P08588); test: Binding affinity to beta-1 adrenoceptor
Rattus norvegicus [2] = test: Increase in plasma parathyroid hormone level in normal conscious rat at 10 umol/kg, iv by immunoradiometric assay; assay type: functional, organism-based
Outline: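 Normal conscious rats were given a single iv injection of 10 µmol/kg. Plasma PTH was measured over time by rat PTH(1-34) immunoradiometric assay, n = 6/group, mean ± SE.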

[3] = Oral bioavailability in rat; assay type: ADME, organism-based; conditions: in vivo
Rattus norvegicus [4] = test: Increase of bone mass in 17-beta-estradiol-treated ovariectomized postmenopausal osteoporosis Sprague-Dawley rat model at 100 umol/kg, po for 5 weeks; assay type: functional, organism-based
[5] = target: Sodium-dependent dopamine transporter (Homo sapiens, UniProt Q01959); test: Binding affinity to dopamine transporter
Cytochrome P450 2D6 = Cytochrome P450 2D6 (Homo sapiens, UniProt P10635); test: Binding affinity to CYP2D6; assay type: ADME
Rattus norvegicus [6] = test: Effect on net increase in bone mass in ovariectomized postmenopausal osteoporosis Sprague-Dawley rat model at 100 umol/kg, po for 5 weeks; assay type: functional, organism-based
[7] = target: T1, Extracellular calcium-sensing receptor (Homo sapiens, UniProt P41180); test: Binding affinity to human parathyroid calcium receptor 1 expressed in HEK293 4.0-7 cells by radioligand binding assay; assay type: cell-based
T1 sequence (P41180 whole entry): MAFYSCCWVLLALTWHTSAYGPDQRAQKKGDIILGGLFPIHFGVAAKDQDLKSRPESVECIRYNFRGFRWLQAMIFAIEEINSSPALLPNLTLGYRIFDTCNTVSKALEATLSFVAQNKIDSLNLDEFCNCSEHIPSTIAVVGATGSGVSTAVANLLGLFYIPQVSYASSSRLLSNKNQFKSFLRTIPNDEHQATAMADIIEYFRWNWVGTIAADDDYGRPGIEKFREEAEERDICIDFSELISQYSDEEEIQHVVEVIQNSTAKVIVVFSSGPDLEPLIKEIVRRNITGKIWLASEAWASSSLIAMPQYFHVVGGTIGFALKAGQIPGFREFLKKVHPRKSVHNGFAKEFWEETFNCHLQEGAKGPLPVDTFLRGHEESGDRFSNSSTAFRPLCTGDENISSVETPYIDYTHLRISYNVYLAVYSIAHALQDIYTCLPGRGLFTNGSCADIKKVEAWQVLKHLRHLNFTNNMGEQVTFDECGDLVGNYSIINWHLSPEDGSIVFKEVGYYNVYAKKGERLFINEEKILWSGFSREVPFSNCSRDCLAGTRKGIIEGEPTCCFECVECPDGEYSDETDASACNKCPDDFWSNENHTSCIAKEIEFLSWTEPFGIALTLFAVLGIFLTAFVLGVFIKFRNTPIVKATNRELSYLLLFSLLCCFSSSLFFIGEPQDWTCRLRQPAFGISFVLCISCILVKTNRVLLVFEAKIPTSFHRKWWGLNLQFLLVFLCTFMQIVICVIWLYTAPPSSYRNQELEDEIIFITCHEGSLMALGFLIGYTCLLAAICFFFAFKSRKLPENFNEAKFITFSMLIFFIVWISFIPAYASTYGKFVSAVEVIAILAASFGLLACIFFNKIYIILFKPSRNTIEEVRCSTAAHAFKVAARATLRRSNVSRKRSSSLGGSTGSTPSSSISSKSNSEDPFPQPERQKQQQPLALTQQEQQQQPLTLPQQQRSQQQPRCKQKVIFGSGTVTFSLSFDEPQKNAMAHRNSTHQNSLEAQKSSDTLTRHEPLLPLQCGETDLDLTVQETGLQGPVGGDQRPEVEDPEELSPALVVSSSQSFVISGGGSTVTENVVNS
Outline: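 Membranes from HEK293 4.0-7 cells stably expressing human CaR (4-10 µg) in 50 mM Tris-HCl pH 7.4, 1 mM EDTA, 3 mM MgCl2, 0.1% gelatin, 10% EtOH. Incubated with 2 nM 3H antagonist or 3H calcimimetic ligand for 30 min at 4 °C, then filtered onto PEI-treated GF/C and counted by scintillation. Nonspecific binding taken with 100-fold excess of unlabeled homologous ligand.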

Rattus norvegicus [8] = test: Increase of bone mass in ovariectomized postmenopausal osteoporosis Sprague-Dawley rat model at 5 ug/kg, po for 5 weeks; assay type: functional, organism-based
[9] = Half life in rat; assay type: ADME, organism-based; conditions: in vivo
[10] = target: Voltage-gated inwardly rectifying potassium channel KCNH2 (Homo sapiens, UniProt Q12809); test: Binding affinity to human ERG
[11] = target: Beta-2 adrenergic receptor (Homo sapiens, UniProt P07550); test: Binding affinity to beta2 adrenoceptor
Rattus norvegicus [12] = test: Increase of new bone formation in ovariectomized postmenopausal osteoporosis Sprague-Dawley rat model at 100 umol/kg, po for 5 weeks; assay type: functional, organism-based
Rattus norvegicus [13] = organism: Rattus norvegicus; test: Clearance in rat; assay type: ADME, organism-based; conditions: in vivo
[14] = target: Beta-3 adrenergic receptor (Homo sapiens, UniProt P13945); test: Binding affinity to beta3 adrenoceptor
[15] = Increase in parathyroid hormone release in bovine parathyroid cells; assay type: functional, cell-based; conditions: Bos taurus
[16] = target: Sodium-dependent noradrenaline transporter (Homo sapiens, UniProt P23975); test: Binding affinity to norepinephrine transporter
Rattus norvegicus [17] = test: Increase of resorption of old bone in ovariectomized postmenopausal osteoporosis Sprague-Dawley rat model at 100 umol/kg, po for 5 weeks; assay type: functional, organism-based
[18] = target: Sodium-dependent serotonin transporter (Homo sapiens, UniProt P31645); test: Binding affinity to serotonin transporter
[19] = Antagonist activity at human calcium receptor 1 expressed in HEK293 4.0-7 cells assessed as inhibition of extracellular calcium-induced increase in intracellular calcium level by FLIPR assay; assay type: functional, cell-based
Outline: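 HEK293 cells stably expressing human CaR, seeded 15K cells/well and grown 48 h at 37 °C. Loaded 45 min at 37 °C with Fluo4 (2 µM final) and probenecid (2.5 mM final) in HBSS with 0.75 mM Ca. Compound (top 25 µM final) was added 5 min at room temperature, then EC80 CaCl challenge, with FLIPR fluorescence read for 65 s.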

[20] = Volume of distribution in rat; assay type: ADME, organism-based; conditions: in vivo
[21] = Clearance in women; assay type: ADME, organism-based; conditions: female, human, in vivo
[22] = Volume of distribution in human; assay type: ADME, organism-based; conditions: in vivo
[23] = Tmax in human; assay type: ADME, organism-based; conditions: in vivo
[24] = Clearance in men; assay type: ADME, organism-based; conditions: male, human, in vivo

Sodium-dependent serotonin transporter, sequence (P31645 whole entry): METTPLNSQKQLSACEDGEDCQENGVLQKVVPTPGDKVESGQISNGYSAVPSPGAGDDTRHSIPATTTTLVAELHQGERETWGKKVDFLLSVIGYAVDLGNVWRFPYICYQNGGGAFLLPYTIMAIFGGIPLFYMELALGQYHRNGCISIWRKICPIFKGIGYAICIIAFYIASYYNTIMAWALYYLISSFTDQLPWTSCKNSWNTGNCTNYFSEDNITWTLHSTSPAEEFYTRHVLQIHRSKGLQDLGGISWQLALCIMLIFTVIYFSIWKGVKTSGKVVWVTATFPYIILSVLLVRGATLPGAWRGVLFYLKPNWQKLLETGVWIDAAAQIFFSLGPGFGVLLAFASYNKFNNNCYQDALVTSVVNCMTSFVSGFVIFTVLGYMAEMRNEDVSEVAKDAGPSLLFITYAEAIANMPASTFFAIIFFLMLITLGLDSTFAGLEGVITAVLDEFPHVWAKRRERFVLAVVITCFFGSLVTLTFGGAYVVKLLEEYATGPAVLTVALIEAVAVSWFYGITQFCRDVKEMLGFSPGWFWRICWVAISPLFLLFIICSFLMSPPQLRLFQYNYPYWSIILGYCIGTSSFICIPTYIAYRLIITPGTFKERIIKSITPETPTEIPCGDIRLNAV
Beta-3 adrenergic receptor, sequence (P13945 whole entry): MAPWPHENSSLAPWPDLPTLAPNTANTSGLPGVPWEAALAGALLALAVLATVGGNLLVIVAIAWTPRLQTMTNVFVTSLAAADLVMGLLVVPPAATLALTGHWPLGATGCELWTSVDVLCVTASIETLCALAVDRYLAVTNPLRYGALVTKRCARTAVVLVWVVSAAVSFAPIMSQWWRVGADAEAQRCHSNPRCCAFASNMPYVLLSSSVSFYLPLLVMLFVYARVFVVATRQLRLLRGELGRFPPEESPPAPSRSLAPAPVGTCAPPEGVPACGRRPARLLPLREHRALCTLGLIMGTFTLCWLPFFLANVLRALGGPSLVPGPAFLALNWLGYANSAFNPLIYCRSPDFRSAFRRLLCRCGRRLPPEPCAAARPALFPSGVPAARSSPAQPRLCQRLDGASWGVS
Beta-1 adrenergic receptor, sequence (P08588 whole entry): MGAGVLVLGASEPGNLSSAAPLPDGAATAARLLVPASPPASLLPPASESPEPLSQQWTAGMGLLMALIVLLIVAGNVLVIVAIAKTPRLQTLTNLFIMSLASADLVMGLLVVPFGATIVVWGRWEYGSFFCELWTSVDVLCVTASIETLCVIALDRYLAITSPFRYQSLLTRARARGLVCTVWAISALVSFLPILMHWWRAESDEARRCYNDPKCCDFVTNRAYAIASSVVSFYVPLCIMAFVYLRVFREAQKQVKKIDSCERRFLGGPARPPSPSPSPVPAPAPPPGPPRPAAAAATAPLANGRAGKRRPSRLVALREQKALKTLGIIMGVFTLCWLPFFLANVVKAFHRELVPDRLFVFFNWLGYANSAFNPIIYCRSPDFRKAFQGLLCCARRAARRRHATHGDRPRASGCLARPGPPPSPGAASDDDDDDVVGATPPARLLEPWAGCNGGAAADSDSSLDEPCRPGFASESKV
Beta-2 adrenergic receptor, sequence (P07550 whole entry): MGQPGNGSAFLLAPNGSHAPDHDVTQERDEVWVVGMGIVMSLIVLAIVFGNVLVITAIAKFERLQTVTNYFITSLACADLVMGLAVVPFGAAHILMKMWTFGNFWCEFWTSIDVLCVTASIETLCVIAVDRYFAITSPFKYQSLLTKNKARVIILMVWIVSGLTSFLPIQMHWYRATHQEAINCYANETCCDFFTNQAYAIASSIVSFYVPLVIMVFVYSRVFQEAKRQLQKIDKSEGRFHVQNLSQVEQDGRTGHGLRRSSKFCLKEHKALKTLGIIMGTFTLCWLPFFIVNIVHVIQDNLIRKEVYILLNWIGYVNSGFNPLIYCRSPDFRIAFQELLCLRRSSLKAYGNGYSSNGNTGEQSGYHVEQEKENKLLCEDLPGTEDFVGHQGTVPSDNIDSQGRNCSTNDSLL
Sodium-dependent dopamine transporter, sequence (Q01959 whole entry): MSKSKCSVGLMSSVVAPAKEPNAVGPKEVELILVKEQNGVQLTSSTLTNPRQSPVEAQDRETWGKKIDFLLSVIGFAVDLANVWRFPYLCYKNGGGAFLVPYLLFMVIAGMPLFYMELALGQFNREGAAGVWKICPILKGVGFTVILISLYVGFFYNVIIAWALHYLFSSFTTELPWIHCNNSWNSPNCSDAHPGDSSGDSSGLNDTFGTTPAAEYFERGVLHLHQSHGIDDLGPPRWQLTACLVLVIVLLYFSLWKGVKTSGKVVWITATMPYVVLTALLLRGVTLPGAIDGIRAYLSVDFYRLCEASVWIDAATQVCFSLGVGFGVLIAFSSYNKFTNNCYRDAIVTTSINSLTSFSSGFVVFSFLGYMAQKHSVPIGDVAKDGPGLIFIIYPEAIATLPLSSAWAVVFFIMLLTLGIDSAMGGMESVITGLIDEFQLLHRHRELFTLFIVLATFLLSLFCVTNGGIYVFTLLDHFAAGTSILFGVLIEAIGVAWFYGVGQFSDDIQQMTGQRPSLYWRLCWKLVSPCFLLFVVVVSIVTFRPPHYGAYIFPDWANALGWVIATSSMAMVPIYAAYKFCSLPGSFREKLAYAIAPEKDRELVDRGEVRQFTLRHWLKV
Voltage-gated inwardly rectifying potassium channel KCNH2, sequence (Q12809 whole entry): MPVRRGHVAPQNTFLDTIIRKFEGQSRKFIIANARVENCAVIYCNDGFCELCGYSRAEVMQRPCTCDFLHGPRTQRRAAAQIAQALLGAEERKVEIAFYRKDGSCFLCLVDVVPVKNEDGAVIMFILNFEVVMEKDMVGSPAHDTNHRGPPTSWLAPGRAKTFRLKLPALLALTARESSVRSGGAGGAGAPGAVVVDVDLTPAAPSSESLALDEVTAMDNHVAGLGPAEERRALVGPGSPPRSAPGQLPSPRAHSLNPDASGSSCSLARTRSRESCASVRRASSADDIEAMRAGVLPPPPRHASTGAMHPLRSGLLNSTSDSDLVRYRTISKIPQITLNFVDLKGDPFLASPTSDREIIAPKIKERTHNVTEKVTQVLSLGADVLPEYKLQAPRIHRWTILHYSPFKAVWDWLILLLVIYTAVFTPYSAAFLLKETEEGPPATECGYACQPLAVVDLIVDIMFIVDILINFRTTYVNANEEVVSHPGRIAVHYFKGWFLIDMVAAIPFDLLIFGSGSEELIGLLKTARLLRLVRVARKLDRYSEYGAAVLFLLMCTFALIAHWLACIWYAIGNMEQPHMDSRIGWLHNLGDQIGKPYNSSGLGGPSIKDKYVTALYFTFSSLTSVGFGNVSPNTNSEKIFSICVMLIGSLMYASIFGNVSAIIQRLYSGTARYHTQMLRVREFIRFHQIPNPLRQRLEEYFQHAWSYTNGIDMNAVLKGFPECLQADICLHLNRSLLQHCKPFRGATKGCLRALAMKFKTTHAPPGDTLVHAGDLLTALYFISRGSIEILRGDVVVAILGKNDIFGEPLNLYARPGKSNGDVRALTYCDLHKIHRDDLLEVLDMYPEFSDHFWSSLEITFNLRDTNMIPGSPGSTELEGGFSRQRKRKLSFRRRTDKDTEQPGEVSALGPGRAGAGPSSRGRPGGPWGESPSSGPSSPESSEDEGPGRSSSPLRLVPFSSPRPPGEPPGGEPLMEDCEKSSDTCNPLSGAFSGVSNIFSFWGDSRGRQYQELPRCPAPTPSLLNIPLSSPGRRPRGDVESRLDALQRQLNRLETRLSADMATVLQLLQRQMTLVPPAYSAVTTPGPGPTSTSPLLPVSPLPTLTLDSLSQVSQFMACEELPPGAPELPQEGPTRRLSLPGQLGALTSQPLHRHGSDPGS
Sodium-dependent noradrenaline transporter, sequence (P23975 whole entry): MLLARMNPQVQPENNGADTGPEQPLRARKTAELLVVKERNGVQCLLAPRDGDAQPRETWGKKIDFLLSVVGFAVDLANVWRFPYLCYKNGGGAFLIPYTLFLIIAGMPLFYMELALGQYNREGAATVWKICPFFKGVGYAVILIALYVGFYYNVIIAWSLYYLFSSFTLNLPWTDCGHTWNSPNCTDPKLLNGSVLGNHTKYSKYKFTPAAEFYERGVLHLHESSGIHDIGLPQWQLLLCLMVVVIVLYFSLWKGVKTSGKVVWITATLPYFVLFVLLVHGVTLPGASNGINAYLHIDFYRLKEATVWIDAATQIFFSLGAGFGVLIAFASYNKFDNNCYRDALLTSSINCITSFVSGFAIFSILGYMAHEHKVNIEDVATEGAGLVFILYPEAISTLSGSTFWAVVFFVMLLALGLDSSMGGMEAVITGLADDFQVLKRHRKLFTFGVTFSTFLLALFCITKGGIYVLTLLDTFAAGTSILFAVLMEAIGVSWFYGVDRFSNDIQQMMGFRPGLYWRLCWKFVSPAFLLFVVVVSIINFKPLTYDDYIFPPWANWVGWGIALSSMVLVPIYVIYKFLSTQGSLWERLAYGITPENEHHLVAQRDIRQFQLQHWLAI
Cytochrome P450 2D6, sequence (P10635 whole entry): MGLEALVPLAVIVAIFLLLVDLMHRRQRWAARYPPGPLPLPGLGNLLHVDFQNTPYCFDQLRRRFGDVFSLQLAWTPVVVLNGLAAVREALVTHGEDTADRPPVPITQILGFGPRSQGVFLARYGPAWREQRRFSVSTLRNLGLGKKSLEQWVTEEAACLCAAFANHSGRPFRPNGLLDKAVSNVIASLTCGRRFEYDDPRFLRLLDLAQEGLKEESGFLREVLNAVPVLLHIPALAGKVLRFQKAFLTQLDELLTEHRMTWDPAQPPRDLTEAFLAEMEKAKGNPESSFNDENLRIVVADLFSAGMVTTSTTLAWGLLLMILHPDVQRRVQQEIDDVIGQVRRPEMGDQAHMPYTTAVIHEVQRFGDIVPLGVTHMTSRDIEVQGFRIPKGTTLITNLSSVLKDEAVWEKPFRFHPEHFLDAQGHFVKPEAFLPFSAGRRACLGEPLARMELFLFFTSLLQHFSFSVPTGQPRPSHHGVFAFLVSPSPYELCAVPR

CC(C)(Cc1ccc2ccccc2c1)NC[C@@H](O)COc1cccc(Cl)c1C#N.Cl
EC50 [1]: Not Active | Activity (Rattus norvegicus [2]): Active | bioavailability [3]: 11% | Activity (Rattus norvegicus [4]): Active | IC50 [5]: 200 nM | IC50 (Cytochrome P450 2D6): 45 nM | Activity (Rattus norvegicus [6]): Active | IC50 [7]: 3 nM | Activity (Rattus norvegicus [8]): Active | half-life [9]: 2 h | IC50 [10]: 3000 nM | IC50 [11]: 4300 nM | Activity (Rattus norvegicus [12]): Active | clearance (Rattus norvegicus [13]): 74 mL/min/kg | EC50 [14]: Not Active | EC50 [15]: 41 nM | IC50 [16]: 200 nM | Activity (Rattus norvegicus [17]): Active | IC50 [18]: 2 nM | IC50 [19]: 43 nM | Vd [20]: 11 L/kg

COc1ccc(CCC(C)(C)NCC(O)COc2ccccc2)cc1 (racemic)
IC50 [7]: 2780 nM | IC50 [19]: 13000 nM

COc1ccc(CC(C)(C)NCCCOc2cccc(Cl)c2Cl)cc1
IC50 [7]: 930 nM | IC50 [19]: 2500 nM

COc1ccc(C(C)(C)NCC(O)COc2ccccc2)cc1 (racemic)
IC50 [7]: > 10000 nM | IC50 [19]: > 100000 nM

CCCOCC(O)CNC(C)(C)Cc1ccc(OC)cc1 (racemic)
IC50 [7]: 7000 nM | IC50 [19]: 16000 nM

CC(C)(Cc1ccccc1)NCC(O)COc1ccccc1 (racemic)
IC50 [19]: 2300 nM

COc1ccc(CC(C)(C)NCC(O)COC(C)C)cc1 (racemic)
IC50 [7]: 10000 nM | IC50 [19]: 6400 nM

COc1ccc(CC(C)(C)NC[C@H](O)COc2cccc(Cl)c2Cl)cc1
IC50 [7]: 300 nM | IC50 [11]: 1 nM | EC50 ([14]; read-out: EC50): 200 nM | IC50 [19]: 340 nM

COc1ccc(CC(C)NCC(O)COc2ccccc2)cc1 (racemic)
IC50 [7]: > 10000 nM | IC50 [19]: > 100000 nM

COc1ccc(CC(C)(C)NCC(O)COc2ccccc2)cc1 (racemic)
IC50 [7]: 2300 nM | IC50 [19]: 2300 nM

COc1ccc(C(C)(C)CNCC(O)COc2ccccc2)cc1 (racemic)
IC50 [7]: > 10000 nM | IC50 [19]: > 100000 nM

COc1ccc(CC(C)(C)NCC(O)COc2ccccc2OC)cc1 (racemic)
IC50 [7]: 3500 nM | IC50 [19]: 15600 nM

COc1ccc(CC(C)(C)NCC(O)COc2cccc(Cl)c2C#N)cc1 (racemic)
EC50 [1]: Not Active | IC50 [5]: 1100 nM | IC50 (Cytochrome P450 2D6): 76 nM | IC50 [7]: 70 nM | IC50 [10]: 3600 nM | IC50 [11]: 23 nM | EC50 [14]: Not Active | IC50 [16]: 1000 nM | IC50 [18]: 34 nM | IC50 [19]: 38 nM

COc1ccc(CC(C)(C)NCC(O)COc2ccc3ccccc3c2)cc1 (racemic)
IC50 [7]: 1300 nM | IC50 [19]: 1400 nM

COc1ccc(CC(C)(C)N(C)CC(O)COc2cccc(Cl)c2Cl)cc1 (racemic)
IC50 [7]: 2300 nM | IC50 [19]: > 3000 nM

COc1ccc(CC(C)(C)NCC(O)COc2ccccc2C#N)cc1 (racemic)
EC50 [1]: Not Active | IC50 [5]: 300 nM | IC50 (Cytochrome P450 2D6): 36 nM | IC50 [7]: 140 nM | IC50 [11]: 21 nM | EC50 ([14]; read-out: EC50): 20 nM | IC50 [16]: 300 nM | IC50 [18]: 21 nM | IC50 [19]: 45 nM

COc1ccc(CCNCC(O)COc2ccccc2)cc1 (racemic)
IC50 [7]: > 10000 nM | IC50 [19]: > 100000 nM

COc1ccc(CC(C)(C)NC[C@@H](O)COc2cccc(Cl)c2Cl)cc1
IC50 [7]: 68 nM | IC50 [11]: 300 nM | EC50 [14]: Not Active | IC50 [19]: 38 nM

COc1ccc(CC(C)(C)NCC(COc2cccc(Cl)c2Cl)OC)cc1 (racemic)
IC50 [7]: 950 nM | IC50 [19]: > 3000 nM

CCCCOCC(O)CNC(C)(C)Cc1ccc(OC)cc1 (racemic)
IC50 [7]: 3200 nM | IC50 [19]: 2200 nM

COc1ccc(CC(C)(C)NCC(O)COc2ccccc2Cl)cc1 (racemic)
IC50 [7]: 1000 nM | IC50 [19]: 490 nM

COc1ccc(CC(C)(C)NC[C@H](O)COc2cccc3[nH]c(=O)[nH]c23)cc1
EC50 ([1]; read-out: EC50): 3 nM | IC50 [5]: 1200 nM | IC50 (Cytochrome P450 2D6): 1260 nM | IC50 [7]: 31800 nM | IC50 [10]: 11800 nM | IC50 [11]: 1.3 nM | EC50 ([14]; read-out: EC50): 7 nM | IC50 [16]: 600 nM | IC50 [18]: 61 nM | IC50 [19]: 11000 nM

CC[C@H](C)[C@H](NC(=O)[C@H](CCC(=O)O)NC(=O)[C@H](CO)NC(=O)[C@@H](NC(=O)[C@@H](N)CO)C(C)C)C(=O)N[C@@H](CCC(N)=O)C(=O)N[C@@H](CC(C)C)C(=O)N[C@@H](CCSC)C(=O)N[C@@H](Cc1cnc[nH]1)C(=O)N[C@@H](CC(N)=O)C(=O)N[C@@H](CC(C)C)C(=O)NCC(=O)N[C@@H](CCCCN)C(=O)N[C@@H](Cc1cnc[nH]1)C(=O)N[C@@H](CC(C)C)C(=O)N[C@@H](CC(N)=O)C(=O)N[C@@H](CO)C(=O)N[C@@H](CCSC)C(=O)N[C@@H](CCC(=O)O)C(=O)N[C@@H](CCCN=C(N)N)C(=O)N[C@H](C(=O)N[C@@H](CCC(=O)O)C(=O)N[C@@H](Cc1c[nH]c2ccccc12)C(=O)N[C@@H](CC(C)C)C(=O)N[C@@H](CCCN=C(N)N)C(=O)N[C@@H](CCCCN)C(=O)N[C@@H](CCCCN)C(=O)N[C@@H](CC(C)C)C(=O)N[C@@H](CCC(N)=O)C(=O)N[C@@H](CC(=O)O)C(=O)N[C@H](C(=O)N[C@@H](Cc1cnc[nH]1)C(=O)N[C@@H](CC(N)=O)C(=O)N[C@@H](Cc1ccccc1)C(=O)O)C(C)C)C(C)C [TERIPARATIDE]
clearance [21]: 1030 mL/min | Vd [22]: 0.12 L/kg | Tmax [23]: ≤ 0.5 h | clearance [24]: 1570 mL/min

COc1ccc(CC(C)(C)NCC(O)COc2cccc(Cl)c2Cl)cc1 (racemic)
IC50 [7]: 200 nM | IC50 [11]: 21 nM | EC50 ([14]; read-out: EC50): 200 nM | IC50 [19]: 45 nM

COc1ccc(CC(C)(C)NCC(O)COc2cccc(Cl)c2)cc1 (racemic)
IC50 [7]: 1000 nM | IC50 [19]: 470 nM
